Assay results of several laboratories.
Lines come from different studies, so protocols differ.
PLCD1: 1-phosphatidylinositol 4,5-bisphosphate phosphodiesterase delta-1 (PLCD1, Homo sapiens, UniProt P51178)
HTR2C: 5-hydroxytryptamine receptor 2C (HTR2C, Homo sapiens, UniProt P28335)
FLT3 F691L: Receptor-type tyrosine-protein kinase FLT3 (FLT3, Homo sapiens, UniProt P36888, F691L)
CSNK1D: Casein kinase I isoform delta (CSNK1D, Homo sapiens, UniProt P48730)
HTR2B: 5-hydroxytryptamine receptor 2B (HTR2B, Homo sapiens, UniProt P41595)
FLT3 ITD: Receptor-type tyrosine-protein kinase FLT3 (FLT3, Homo sapiens, UniProt P36888, ITD)

Compound | target | test | conditions | quantity | value
CCOc1cccc(C(=O)CC(SCc2cccc(Br)c2)C(=O)O)c1 (stereo not drawn) | PLCD1 | ligand displacement, FP | – | Ki | 605 µM
COc1cc2c3c(c1OC)-c1c(OC)ccc(Br)c1CC3N(C)CC2 (stereo not drawn) | HTR2C | cell-free assay, radioligand | – | Ki | 2.2 µM
Cc1n[nH]c2ccc3nc(-c4ccc(C(=O)NCCN(C)C)cc4F)c4c(c3c12)CCCC4 | FLT3 F691L | enzyme activity, inhibitor | – | IC50 | 0.072 µM
CCOc1ccc(C(=O)CC(SCc2ccc(Cl)cc2)C(=O)O)cc1OCC (stereo not drawn) | PLCD1 | ligand displacement, FP | – | Ki | > 1000 µM
Oc1ccc(C2CNCCN2)cc1 (stereo not drawn) | CSNK1D | binding, SPR | – | Kd | > 50 µM
CN(C)CCNC(=O)c1ccc(-c2nc3ccc4[nH]ncc4c3c3c2CCCCC3)c(F)c1 | Receptor-type tyrosine-protein kinase FLT3 (FLT3, Homo sapiens, UniProt P36888, D835Y) | enzyme activity, inhibitor | – | IC50 | 0.007 µM
CCOc1cccc(C(=O)CC(SCc2ccc(Cl)cc2)C(=O)O)c1 (stereo not drawn) | PLCD1 | ligand displacement, FP | – | Ki | 474 µM
Cc1n[nH]c2ccc3nc(-c4ccc(C(=O)NCCN(C)C)cc4)c4c(c3c12)CCCCC4 | Receptor-type tyrosine-protein kinase FLT3 (FLT3, Homo sapiens, UniProt P36888) | enzyme activity, inhibitor | – | IC50 | 0.099 µM
C#CCOc1cccc(C(=O)CC(SCc2cccc(Br)c2)C(=O)O)c1 (stereo not drawn) | PLCD1 | ligand displacement, FP | – | Ki | 710 µM
O=C(O)c1cc(-c2ccc(-c3ccc(Cl)s3)cc2)c2ccc(-c3ccc(C(F)(F)F)cc3)cc2c1 | HTR2C | cell-free assay, radioligand | – | Ki | 0.91 µM
CCOc1ccc(C(=O)CC(SCc2ccc(Br)cc2)C(=O)O)cc1 (stereo not drawn) | PLCD1 | ligand displacement, FP | – | Ki | > 1000 µM
COc1cc2c3c(c1OC)-c1c(OC)ccc(N4CCOCC4)c1CC3N(C)CC2 (stereo not drawn) | HTR2B | ligand displacement, radioligand | – | Ki | 0.773 µM
O=C(NC1CCCCC1)C(=O)c1c[nH]c2ccccc12 | CSNK1D | binding, SPR | – | Kd | 5.7 µM
CCOc1ccc(C(=O)CC(SCc2ccc(F)cc2)C(=O)O)cc1 (stereo not drawn) | PLCD1 | ligand displacement, FP | – | Ki | > 1000 µM
COc1cc(C(C)=O)c(F)cc1O | CSNK1D | binding, SPR | – | Kd | > 50 µM
COc1cc2c3c(c1OC)-c1c(OC)ccc(O)c1CC3N(C)CC2 (stereo not drawn) | HTR2C | cell-free assay, radioligand | – | Ki | 4.3 µM
CN(C)C(=O)c1cc2cnc(Nc3ccc(C(=O)NCCCCCCOc4cccc5c4C(=O)N(C4CCC(=O)NC4=O)C5=O)cc3)nc2n1C1CCCC1 (stereo not drawn) | Ephrin type-B receptor 6 (EPHB6, Homo sapiens, UniProt O15197) | binding, competition with immobilised ligand | – | Kd | < 0.2 µM
c1ccc(-c2oc3ncnc(NCCCN4CCOCC4)c3c2-c2ccccc2)cc1 | CSNK1D | binding, SPR | – | Kd | > 50 µM
COc1cccc(C(=O)CC(SCc2ccc(Cl)cc2)C(=O)O)c1 (stereo not drawn) | PLCD1 | ligand displacement, FP | – | Ki | > 1000 µM
CN(C)CCN(C)C(=O)c1ccc(-c2nc3ccc4[nH]ncc4c3c3c2CCCCC3)cc1 | FLT3 ITD | enzyme activity, inhibitor | – | IC50 | > 1 µM
Brc1cnc2nccnc2c1 | CSNK1D | binding, SPR | – | Kd | > 50 µM
CN(C)CCNC(=O)c1ccc(-c2nc3ccc4[nH]ncc4c3c3c2CCCC3)cc1 | FLT3 F691L | enzyme activity, inhibitor | – | IC50 | 0.157 µM
c1cc(CN2CCCNCCNCCCNCC2)ccc1CN1CCCNCCNCCCNCC1 | CSNK1D | binding, SPR | – | Kd | > 50 µM
CN(C)CCN(C)C(=O)c1ccc(-c2nc3ccc4[nH]ncc4c3c3c2CCCCC3)cn1 | FLT3 ITD | enzyme activity, inhibitor | – | IC50 | > 1 µM
COCc1n[nH]c(N)c1-c1ccc(Cl)cc1 | CSNK1D | binding, SPR | – | Kd | > 50 µM
CCOc1ccc(-c2cc(C(=O)O)c(-c3ccc(Cl)cc3)o2)cc1 | PLCD1 | ligand displacement, FP | – | Ki | > 100 µM
COCCNC(=O)c1ccc(-c2nc3ccc4[nH]ncc4c3c3c2CCCC3)cc1 | FLT3 ITD | enzyme activity, inhibitor | – | IC50 | 0.664 µM
CCCNC(=O)c1ccc2c3c1C(CC(F)(F)F)CN3CCNC2 (racemic) | HTR2B | ligand displacement, radioligand | cell membranes | Ki | 2.25 µM
N#Cc1ccccc1C#CCO | CSNK1D | binding, SPR | – | Kd | > 50 µM
Cc1n[nH]c2ccc3nc(-c4ccc(C(=O)NCCN(C)C)cc4)c4c(c3c12)CCC(F)(F)C4 | FLT3 ITD | enzyme activity, inhibitor | – | IC50 | 0.355 µM
